According to ChEMBL document CHEMBL1156112, “Discovery of 3-(1H-indol-3-yl)-4-[2-(4-methylpiperazin-1-yl)quinazolin-4-yl]pyrrole-2,5-dione (AEB071), a potent and selective inhibitor of protein kinase C isotypes” (J Med Chem, 2009):

Tests used:
[1] = molecular target: Protein kinase C alpha type (Homo sapiens, UniProt P17252); experiment: Inhibition of PKCalpha by SPA
[2] = molecular target: Protein kinase C beta type (Homo sapiens, UniProt P05771); experiment: Inhibition of PKCbeta1 by SPA
[3] = molecular target: Protein kinase C delta type (Homo sapiens, UniProt Q05655); experiment: Inhibition of PKCdelta by SPA
Chain of Protein kinase C delta type (Q05655 whole entry): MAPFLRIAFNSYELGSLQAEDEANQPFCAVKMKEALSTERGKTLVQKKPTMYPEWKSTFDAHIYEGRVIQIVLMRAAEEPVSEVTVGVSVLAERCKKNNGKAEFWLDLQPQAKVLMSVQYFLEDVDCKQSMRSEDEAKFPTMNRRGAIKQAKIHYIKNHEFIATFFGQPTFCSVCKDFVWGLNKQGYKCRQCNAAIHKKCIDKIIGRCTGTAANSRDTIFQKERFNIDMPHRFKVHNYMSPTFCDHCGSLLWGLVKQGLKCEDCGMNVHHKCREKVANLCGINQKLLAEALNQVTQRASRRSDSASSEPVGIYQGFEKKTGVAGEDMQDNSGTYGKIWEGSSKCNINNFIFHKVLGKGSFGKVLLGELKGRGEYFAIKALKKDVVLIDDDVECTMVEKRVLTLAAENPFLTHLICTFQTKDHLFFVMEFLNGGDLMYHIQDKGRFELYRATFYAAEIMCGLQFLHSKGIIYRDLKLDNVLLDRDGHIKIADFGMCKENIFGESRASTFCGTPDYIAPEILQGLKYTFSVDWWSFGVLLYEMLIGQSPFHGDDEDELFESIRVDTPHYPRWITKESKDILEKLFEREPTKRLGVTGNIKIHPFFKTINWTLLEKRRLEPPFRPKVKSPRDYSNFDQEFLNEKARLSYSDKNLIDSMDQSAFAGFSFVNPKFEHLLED

[4] = molecular target: T1, Protein kinase C epsilon type (Homo sapiens, UniProt Q02156); experiment: Inhibition of PKCepsilon by SPA
T1 sequence (Q02156 whole entry): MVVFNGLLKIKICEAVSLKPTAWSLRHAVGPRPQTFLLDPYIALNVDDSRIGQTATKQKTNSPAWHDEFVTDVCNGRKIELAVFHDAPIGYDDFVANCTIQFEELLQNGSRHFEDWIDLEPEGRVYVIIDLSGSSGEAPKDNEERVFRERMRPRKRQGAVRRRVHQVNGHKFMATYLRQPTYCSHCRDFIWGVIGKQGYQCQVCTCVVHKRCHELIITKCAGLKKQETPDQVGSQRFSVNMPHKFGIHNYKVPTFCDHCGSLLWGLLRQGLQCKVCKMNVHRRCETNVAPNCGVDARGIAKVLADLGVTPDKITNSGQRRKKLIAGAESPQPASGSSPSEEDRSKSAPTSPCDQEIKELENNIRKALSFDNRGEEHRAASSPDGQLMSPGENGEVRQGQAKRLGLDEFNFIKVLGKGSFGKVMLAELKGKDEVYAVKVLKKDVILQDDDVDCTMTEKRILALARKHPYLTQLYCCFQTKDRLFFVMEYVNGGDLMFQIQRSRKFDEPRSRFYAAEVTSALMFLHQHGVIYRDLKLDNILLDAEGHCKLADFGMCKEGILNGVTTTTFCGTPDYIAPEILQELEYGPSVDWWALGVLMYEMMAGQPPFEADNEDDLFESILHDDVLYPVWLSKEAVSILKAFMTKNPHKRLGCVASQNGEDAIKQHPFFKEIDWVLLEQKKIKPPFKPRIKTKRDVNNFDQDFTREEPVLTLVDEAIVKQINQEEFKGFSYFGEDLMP

[5] = molecular target: Protein kinase C eta type (Homo sapiens, UniProt P24723); experiment: Inhibition of PKCeta by SPA
Chain of Protein kinase C eta type (P24723 whole entry): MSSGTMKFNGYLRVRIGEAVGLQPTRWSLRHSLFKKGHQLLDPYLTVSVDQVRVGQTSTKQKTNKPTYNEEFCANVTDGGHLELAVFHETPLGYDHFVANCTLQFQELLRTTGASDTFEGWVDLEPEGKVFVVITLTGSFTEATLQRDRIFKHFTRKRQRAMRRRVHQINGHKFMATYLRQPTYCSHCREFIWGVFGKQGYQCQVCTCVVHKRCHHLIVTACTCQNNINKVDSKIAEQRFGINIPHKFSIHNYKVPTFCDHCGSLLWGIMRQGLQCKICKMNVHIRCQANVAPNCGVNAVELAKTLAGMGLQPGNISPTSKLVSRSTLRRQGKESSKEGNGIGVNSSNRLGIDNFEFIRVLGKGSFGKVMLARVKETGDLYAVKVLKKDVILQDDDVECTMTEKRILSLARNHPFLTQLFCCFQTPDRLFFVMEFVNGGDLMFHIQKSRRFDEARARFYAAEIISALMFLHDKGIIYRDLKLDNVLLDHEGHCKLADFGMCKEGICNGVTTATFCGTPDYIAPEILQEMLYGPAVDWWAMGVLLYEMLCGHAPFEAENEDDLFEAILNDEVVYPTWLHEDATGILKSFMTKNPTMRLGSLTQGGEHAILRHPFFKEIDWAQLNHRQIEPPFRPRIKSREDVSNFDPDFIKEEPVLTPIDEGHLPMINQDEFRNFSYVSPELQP

[6] = molecular target: Protein kinase C theta type (Homo sapiens, UniProt Q04759); experiment: Inhibition of PKCtheta by SPA
Chain of Protein kinase C theta type (Q04759 whole entry): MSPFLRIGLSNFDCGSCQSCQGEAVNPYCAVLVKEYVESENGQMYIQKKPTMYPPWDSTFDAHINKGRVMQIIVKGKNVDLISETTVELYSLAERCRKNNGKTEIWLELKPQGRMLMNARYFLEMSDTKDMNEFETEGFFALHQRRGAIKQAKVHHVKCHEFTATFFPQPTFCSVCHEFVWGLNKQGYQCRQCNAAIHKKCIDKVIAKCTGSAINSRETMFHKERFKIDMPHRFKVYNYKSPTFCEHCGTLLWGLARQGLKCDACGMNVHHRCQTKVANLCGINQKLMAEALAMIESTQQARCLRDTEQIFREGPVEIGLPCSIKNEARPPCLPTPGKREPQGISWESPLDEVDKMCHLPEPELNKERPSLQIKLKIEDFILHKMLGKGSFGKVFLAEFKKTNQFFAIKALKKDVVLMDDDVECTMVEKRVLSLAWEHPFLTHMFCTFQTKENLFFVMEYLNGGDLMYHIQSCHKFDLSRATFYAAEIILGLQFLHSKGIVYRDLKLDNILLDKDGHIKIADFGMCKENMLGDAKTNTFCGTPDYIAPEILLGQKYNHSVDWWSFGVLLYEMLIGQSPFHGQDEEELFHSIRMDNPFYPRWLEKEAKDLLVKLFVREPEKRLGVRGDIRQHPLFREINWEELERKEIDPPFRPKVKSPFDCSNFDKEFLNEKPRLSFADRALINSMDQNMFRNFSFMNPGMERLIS

cells = conditions: Homo sapiens, Jurkat
[7] = AUC (0 to infinity) in OFA rat at 5 mg/kg, iv; assay type: ADME, organism-based; set-up: time infinity, dose 5 mg/kg, route intravenous; conditions: plasma
Summary of the method: (§1)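 Rats dosed either 5 mg/kg iv in 75% saline (0.9%)-25% PEG400 or 20 mg/kg po in 75% water-25% PEG400. OFA or Lewis rats were used depending on the compound. Values are averages of three animals. AUC is extrapolated to infinity. Oral bioavailability (F) comes from the po and iv exposures.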

[8] = Elimination half life in OFA rat at 5 mg/kg, iv; assay type: ADME, organism-based; set-up: dose 5 mg/kg, route intravenous; conditions: in vivo, read-out: beta t1/2 (converted); summary of the method: as §1
[9] = Clearance in OFA rat at 5 mg/kg, iv; assay type: ADME, organism-based; set-up: dose 5 mg/kg, route intravenous; conditions: in vivo; summary of the method: as §1
[10] = Volume of distribution at steady state in OFA rat at 5 mg/kg, iv; assay type: ADME, organism-based; set-up: dose 5 mg/kg, route intravenous; conditions: in vivo, read-out: Vdss; summary of the method: as §1
[11] = Tmax in OFA rat at 20 mg/kg, po; assay type: ADME, organism-based; set-up: dose 20 mg/kg, route oral; conditions: in vivo; summary of the method: as §1
[12] = Cmax in OFA rat at 20 mg/kg, po; assay type: ADME, organism-based; set-up: dose 20 mg/kg, route oral; conditions: in vivo; summary of the method: as §1
[13] = AUC (0 to infinity) in OFA rat at 20 mg/kg, po; assay type: ADME, organism-based; set-up: dose 20 mg/kg, route oral, time infinity; conditions: plasma; summary of the method: as §1
[14] = Oral bioavailability in OFA rat at 20 mg/kg, po; assay type: ADME, organism-based; conditions: in vivo; summary of the method: as §1

Chain of Protein kinase C beta type (P05771 whole entry): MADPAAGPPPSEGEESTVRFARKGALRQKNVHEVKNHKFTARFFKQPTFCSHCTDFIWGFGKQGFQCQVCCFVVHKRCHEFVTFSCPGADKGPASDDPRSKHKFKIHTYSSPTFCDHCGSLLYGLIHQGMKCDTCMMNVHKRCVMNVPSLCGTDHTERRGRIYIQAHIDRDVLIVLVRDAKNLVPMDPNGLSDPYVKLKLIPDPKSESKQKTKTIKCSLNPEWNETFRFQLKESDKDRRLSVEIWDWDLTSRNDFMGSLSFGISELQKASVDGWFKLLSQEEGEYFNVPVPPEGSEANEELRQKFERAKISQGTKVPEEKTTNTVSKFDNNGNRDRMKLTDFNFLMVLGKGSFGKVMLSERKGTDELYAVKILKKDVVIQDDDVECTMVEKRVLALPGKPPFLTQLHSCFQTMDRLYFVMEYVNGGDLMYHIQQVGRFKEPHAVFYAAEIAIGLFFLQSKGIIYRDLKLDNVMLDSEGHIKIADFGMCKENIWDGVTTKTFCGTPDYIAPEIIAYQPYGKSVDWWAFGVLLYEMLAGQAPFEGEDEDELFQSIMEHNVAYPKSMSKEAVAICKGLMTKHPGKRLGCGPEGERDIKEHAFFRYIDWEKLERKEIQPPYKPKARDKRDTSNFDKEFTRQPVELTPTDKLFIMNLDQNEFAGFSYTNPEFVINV

| Structure (SMILES) | IC50 [1] [nM] | IC50 [2] [nM] | IC50 [3] [nM] | IC50 [4] [nM] | IC50 [5] [nM] | IC50 [6] [nM] | IC50 (cells) [nM] | AUC(0-inf) [7] [ng·h/mL] | half-life [8] [h] | clearance [9] [mL/min/kg] | Vd [10] [L/kg] | Tmax [11] [h] | Cmax [12] [ng/mL] | AUC(0-inf) [13] [ng·h/mL] | bioavailability [14] [%] |
| --- | --- | --- | --- | --- | --- | --- | --- | --- | --- | --- | --- | --- | --- | --- | --- |
| O=C1NC(=O)C(c2c[nH]c3ccccc23)=C1c1nc(N2CCOCC2)nc2ccccc12 | 1500 | 1270 | 794 | 1820 | 2540 | 1380 | > 3700 | – | – | – | – | – | – | – | – |
| CN(C)CCOc1cc(C2=C(c3c[nH]c4ccccc34)C(=O)NC2=O)c2ccccc2c1 | 2.2 | 2.1 | 4.4 | 5.5 | 11 | 3.3 | 69 | 2690 | 20.6 | 30.9 | 48.2 | 0.5 | 16.2 | 154 | 1 |
